Assay outcomes deposited in PubChem BioAssay by several laboratories.
A selection: hits, their analogues and other compounds. The true share with any hit is near 9.4%.
CSC inhib = blocks cancer stem cells; cancer stem cell-like cells viability, luminescence; inhibition, % at 7.5 µM; 300,000 compounds, 1.1% hits; in the data active means inhibition above about 75%; tested in HMLE shEcad cells
Mdm2 MdmX PPI = disrupts the human Mdm2-MdmX interaction. SaOS-2 split-luciferase Mdm2/MdmX complementation, luminescence. inhibition, % at 8 µM. 330,000 compounds, 3% hits;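 active means inhibition of at least 50% at 8 µM in the primary screen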
Beta cell apopt = blocks beta cell apoptosis. INS-1E cytokine-induced death, ATP luminescence, 48 h; percent of positive-control rescue, neutral wells zero. AID 435005. protection from apoptosis, % (no concentration beside the values). 300,000 compounds, 0.8% hits;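 active means Every replicate reaches about 75%, or at least half do and their mean reaches it too, limit read from the data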;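 further: 0% = cytokine-treated negative control wells and 100% = positive control rescue; higher means more ATP so stronger rescue from cytokine killing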
T cruzi inh = T. cruzi replication inhibition; T. cruzi beta-gal in NIH3T3, luminescence, 90 h; inhibition, % (no concentration beside the values); 300,000 compounds, 1.4% hits; AID 1885;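 active means mean inhibition across valid replicates above about 55%, limit read from the data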;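 further: signal also drops with host cell toxicity which is not excluded here; 0% = plate median of DMSO wells and 100% = zero luminescence signal; higher percent means less beta-gal luminescence so fewer parasites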
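Assay system: NIH/3T3 fibroblasts plus reporter T. cruzi. Amount: NIH/3T3 cells, 5,000 per well. Buffer or medium: DMEM, 2% fetal bovine serum. Doses: compound pinned at 50 nL/well, DMSO. Schedule: ≥90 h infection period, 3 h prior cell attachment. Signal: luminescent β-galactosidase signal after 60 min lysis. Read-out: parasite load inhibition, %.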
SKKanGAS inh = blocks kanamycin growth of S. pyogenes SKKanGAS strain; BacTiter-Glo, 6 h; inhibition, % at 7.5 µM; 300,000 compounds, 1.3% hits;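 active means mean replicate score, as percent of positive control median, at least 50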;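 further: strain carries kanamycin resistance gene driven by streptokinase promoter and grows in 40 µg/ml kanamycin; loss of luminescence reflects streptokinase promoter inhibition or plain growth inhibition; 0% = median of DMSO wells and 100% = positive control at its reference dose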
Lmaj promast = reduces viability of Leishmania major promastigotes | AID 1063 | inhibition, % at 10 µM | 200,000 compounds, 9% hits | resazurin fluorescence viability; in the data active means inhibition above about 50%;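 further: promastigotes grown with compound for 44 hours at 28 °C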
Numbers without * were called inactive; x = not tested or not shown.

SMILES | CSC inhib | Mdm2 MdmX PPI | Beta cell apopt | T cruzi inh | SKKanGAS inh | Lmaj promast
CCC(c1nnc(SCC(=O)Nc2nnc(-c3ccccc3)o2)o1)N(C)C (stereo unspecified) | 10.0 | 9.5 | -2.6 | 6.6 | 0.5 | -1.6
CC(=NC(C)C)C1=C(O)C(C)OC1=O (stereo unspecified) | -1.8 | 3.3 | -3.0 | -14.1 | -9.7 | 74.6*
CCc1cc(C(=O)OC)c(NC(=O)CN2CCN(C(=O)c3ccco3)CC2)s1 | 5.9 | 4.8 | -1.8 | 6.9 | 3.4 | x
COc1cccc2cc(C(=O)C3=C(O)C(=O)N(CCN(C)C)C3c3ccc(Cl)cc3)oc12 (stereo unspecified) | 1.3 | 8.1 | -3.2 | -3.9 | 8.5 | x
CCOC(=O)[C@H]1[C@H]2COc3ccccc3[C@@H]2N2C(=O)c3ccc(C)cc3NC(=O)[C@@]12C | -12.9 | 25.3 | -1.1 | x | x | x
O=C(CSc1nncc2ccccc12)N1CCCCC1 | x | 13.9 | -7.9 | 25.9 | 1.6 | -2.0
O=C(Nc1nc2nccc(-c3ccccc3)n2n1)C(Cl)(Cl)Cl | 2.3 | 5.5 | -5.6 | 4.5 | -10.9 | 53.4*
Cc1cc(C(=O)C(C)OC(=O)C2=NNC(=O)CC2)c(C)n1-c1ccc(OC(F)F)cc1 (stereo unspecified) | -1.0 | 16.3 | 0.1 | 3.7 | 8.1 | 99.5*
Cc1cc(C)c(O)c(-c2cc(C(=O)Nc3cccnc3)[nH]n2)c1 | 47.3 | -8.7 | -3.6 | -12.7 | -10.9 | x
C/C(=N\Nc1nc(N2CCCCC2)nc(N2CCOCC2)n1)c1ccccc1O | 59.4 | 13.6 | x | 55.1* | 17.1 | 9.6
CC(=O)c1ccc(S(=O)(=O)N2CCCCC2C(=O)O)cc1 (stereo unspecified) | -11.8 | 28.8 | -0.8 | -0.2 | 4.1 | -1.2
O=C(CCc1ccccc1)Nc1nnc(-c2cccs2)o1 | 14.0 | 1.9 | x | 1.9 | -0.4 | 57.0*
CC1CN(S(=O)(=O)c2cccc(-c3csc(-c4ccccc4)n3)c2)CC(C)O1 (stereo unspecified) | -2.0 | 12.1 | 4.0 | 17.3 | 4.5 | 97.4*
CC(C)CC(=O)Nc1c2c(nn1-c1ccc(F)cc1)CS(=O)(=O)C2 | -6.5 | -9.0 | -3.1 | -9.1 | 2.2 | x
COc1ccc(NS(=O)(=O)c2cccc(NC(=O)NC3CCCCC3)c2)cc1 | -7.0 | 7.1 | 1.9 | -8.4 | 17.7 | 98.6*
Cc1ccc(S(=O)(=O)NC(C)(C)C)cc1C(=O)OCC(=O)N1CCCC1=O | -13.0 | 2.5 | 2.0 | -10.9 | -6.9 | x
COC(=O)c1c(NC(=O)c2ccc(C)c(S(=O)(=O)Nc3ccccc3C)c2)sc2c1CCCC2 | 75.1* | 23.3 | -3.7 | -41.3 | 25.0 | 33.5
CC(C)CC1NC(=O)N(Cc2nc3ccccc3s2)C1=O (stereo unspecified) | 9.6 | 0.7 | -2.6 | 5.1 | -3.1 | x
CCn1cc(C(=O)NCCc2ccc(OC)cc2)c(=O)c2ccc(C)nc21 | -7.5 | 17.8 | 4.2 | 6.3 | -2.1 | x
COc1ccc(-n2cccc2/C=C/[N+](=O)[O-])cc1 | 1.1 | 8.2 | 25.8 | -11.0 | 25.8 | 99.9*
O=C(COc1ccccc1)Nc1nnc(-c2ccccc2)o1 | -2.2 | 7.3 | x | -5.0 | 3.9 | -6.8
CC(C)Sc1cc(N2CCOCC2)nc(-c2ccccc2)n1 | 23.9 | -8.2 | -5.8 | 25.4 | -4.0 | -7.1
CN(CC(=O)NCCCN1CCOCC1)S(=O)(=O)c1cc(Cl)ccc1Cl | -11.1 | 5.0 | -1.3 | -7.3 | 0.9 | x
C=CCn1c(SCc2nc3cc(C(=O)OC)ccc3c(=O)[nH]2)nc2sc(CC)cc2c1=O | -1.1 | 19.2 | -1.9 | 4.0 | 24.7 | 58.7*
CCN(CC)CCSc1nnc2c3ccccc3n(Cc3ccccc3)c2n1 | 79.0* | 25.9 | -0.5 | 68.7* | -1.4 | x
SMILES | CSC inhib | Mdm2 MdmX PPI | Beta cell apopt | T cruzi inh | SKKanGAS inh | Lmaj promast
O=C(CSc1nnc(COc2ccccc2F)n1-c1ccccc1)NC1CCS(=O)(=O)C1 (stereo unspecified) | -6.7 | 12.5 | -5.3 | 8.0 | -0.8 | 69.9*
CC1(C)C(=O)NC(=O)N1Cc1ccccc1 | -12.9 | 17.6 | 2.8 | -13.7 | -2.3 | x
Cc1c(Cl)cccc1NC(=O)CSc1nnc(C)n1-c1ccccc1 | -8.3 | -9.4 | -6.8 | 4.0 | 0.7 | -11.3
O=C(CCNS(=O)(=O)c1ccc(Br)cc1)NCc1ccc(Cl)cc1 | -7.0 | -2.4 | -8.0 | -9.9 | -12.0 | x
CSc1c(SCc2ccccc2)cnn(-c2ccccc2)c1=O | 79.1* | -5.2 | -3.7 | -6.1 | 6.6 | 10.2
Cc1nn(-c2ccc(C(=O)NCC(c3ccco3)N3CCCC3)cc2)c(C)c1Cl (stereo unspecified) | x | 23.1 | 0.2 | x | x | x
COc1ccc(C(=O)NNC(=O)c2ccccc2[N+](=O)[O-])cc1 | -4.4 | -17.4 | -1.8 | 5.5 | -2.5 | 6.4
Fc1ccc2c(c1)C1C=CCC1C(c1cc3c(cc1Br)OCO3)N2 (stereo unspecified) | 6.8 | 29.8 | 2.4 | 22.8 | 73.1* | 12.2
